High-throughput results as filed in PubChem BioAssay.
MrgX1 antagonist – antagonists of human MrgX1 receptor; MRGX1-HEK293 calcium flux, Fluo-4, BAM8-22 antagonism; stronger effect = lower value; B-score at 10 µM; 310,000 tested, 1.3% active; AID 588676;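 active means calcium-response B-score plate-corrected more than 3 library SD below zero, starting fluorescence within 5 deviations, no agonist response on first addition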;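 further: peak minus trough fluorescence over baseline after final BAM8-22 challenge near maximal dose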
Target sequence (Q96LB2 whole entry, looked up): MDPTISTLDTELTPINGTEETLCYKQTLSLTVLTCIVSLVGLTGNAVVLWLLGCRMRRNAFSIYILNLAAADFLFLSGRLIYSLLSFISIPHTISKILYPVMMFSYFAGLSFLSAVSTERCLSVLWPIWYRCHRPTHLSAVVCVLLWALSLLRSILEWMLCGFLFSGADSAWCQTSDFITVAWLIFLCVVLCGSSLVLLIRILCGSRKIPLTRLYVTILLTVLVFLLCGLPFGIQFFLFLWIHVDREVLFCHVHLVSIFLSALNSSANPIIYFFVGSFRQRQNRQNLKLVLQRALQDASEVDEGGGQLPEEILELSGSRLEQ
RGS4 inh – human RGS4 inhibition; P49798; 310,000 tested, 0.45% active; B-score at 10 µM; HEK293 M3R/RGS4 inducible, Fluo-4 calcium flux; stronger effect = higher value; triggered by carbachol at its EC20;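 active means B-score, a plate-corrected calcium signal, over three deviations above library mean, with baseline fluorescence within five deviations of library mean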;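 further: RGS4 expression induced by doxycycline in cells with stable M3 receptor; B-score is computed from the integrated fluorescence ratio over baseline after carbachol; higher B-score means a larger calcium signal and so more RGS4 inhibition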
Target sequence (P49798 whole entry, looked up): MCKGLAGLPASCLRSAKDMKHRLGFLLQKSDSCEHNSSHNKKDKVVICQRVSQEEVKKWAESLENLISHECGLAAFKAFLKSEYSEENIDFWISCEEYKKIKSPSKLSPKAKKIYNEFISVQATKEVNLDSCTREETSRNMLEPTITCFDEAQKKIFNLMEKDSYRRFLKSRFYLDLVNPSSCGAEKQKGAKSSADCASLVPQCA
MrgX1 PAM – human MrgX1 positive allosteric modulation, primary screen; MrgX1-HEK293, Fluo-4 calcium flux, FDSS; stronger effect = higher value; B-score at 10 µM; 310,000 tested, 0.63% active; AID 588675;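 active means plate-corrected calcium response at least 3 library SD above typical, normal starting fluorescence, not activating the receptor alone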;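 further: compound read alongside a low EC10 to EC30 dose of BAM8-22 agonist; peak minus trough fluorescence over baseline measured at the second addition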
RGS4 pot – RGS4 potentiation or activation. AID 463111. HEK293 M3R/inducible RGS4, carbachol calcium flux Fluo4; stronger effect = lower value. B-score at 10 µM. 310,000 tested, 0.92% active;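 active means B-score of the integrated calcium signal more than 4 SD below the library mean, with starting fluorescence not abnormally high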;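 further: negative B-score means reduced calcium response which marks RGS4 activation or potentiation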
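Assay system: Inducible-RGS4 HEK293 cells carrying M3 receptor | Schedule: Compound preincubation 20 min at room temperature before agonist | Signal: Kinetic calcium fluorescence imaging with Fluo4-AM dye, 2 µM | Read-out basis: B score from integrated fluorescence ratio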
MrgX1 ag – human MrgX1 receptor agonism, primary screen. Q96LB2. MrgX1-HEK293 cells, Fluo-4 calcium fluorescence, agonist mode; stronger effect = higher value. B-score at 10 µM. 310,000 tested, 0.44% active. AID 588627;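 active means calcium response B-score plate-corrected fluorescence ratio at least 3 library SD, with starting fluorescence B-score inside 5 SD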
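Test system: HEK293 cells stably expressing human MrgX1 receptor; amount: 15,000 cells per well; doses: compound delivered in addition one of three; times: overnight plating before 1 h dye loading; detection: Fluo-4 NW calcium-flux fluorescence, kinetic read; read-out basis: B-scored fluorescence response ratio; controls: positive and negative controls per plate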
Active calls of the source: *. Only some compounds are listed: those with a hit (about 3.5% of all), similar ones and a draw of the others.

What do the screens show for `CCCCCCCCCCCCCCCC[n+]1cccc(C(=O)N(CC)CC)c1`?
MrgX1 antagonist: inactive; RGS4 inh: inactive; MrgX1 PAM: inactive; RGS4 pot: -9.9*; MrgX1 ag: inactive

Results for COc1ccccc1NC(=O)c1ccc(NC(=O)CSc2n[nH]c(N)n2)cc1 ?
MrgX1 antagonist: inactive; RGS4 inh: inactive; MrgX1 PAM: inactive; RGS4 pot: inactive; MrgX1 ag: inactive

How did Nc1c(C(=O)OCC2CCCO2)c2nc3ccccc3nc2n1C1CCCC1 (centres undefined) do in these assays?
MrgX1 antagonist: inactive; RGS4 inh: inactive; MrgX1 PAM: inactive; RGS4 pot: inactive; MrgX1 ag: inactive

What do the screens show for `CS(=O)(=O)c1ccccc1-c1nnc(NC(=O)c2ccc(S(=O)(=O)N3CCCC3)cc2)o1`?
MrgX1 antagonist: inactive; RGS4 inh: inactive; MrgX1 PAM: inactive; RGS4 pot: inactive; MrgX1 ag: inactive

What do the screens show for `O=c1[nH]c(CSc2ncnc3sc(-c4ccccc4)cc23)nc2ccccc12`?
MrgX1 antagonist: inactive; RGS4 inh: inactive; MrgX1 PAM: inactive; RGS4 pot: inactive; MrgX1 ag: inactive

How did CCOC(=O)C1(CCOc2ccccc2)CCN(Cc2ccc(OC)c(COC)c2)CC1 do in these assays?
MrgX1 antagonist: -4.7*; RGS4 inh: inactive; MrgX1 PAM: inactive; RGS4 pot: inactive; MrgX1 ag: inactive

Results for O=C(c1cc(F)c(F)cc1Cl)N1CCOCC1 ?
MrgX1 antagonist: inactive; RGS4 inh: inactive; MrgX1 PAM: inactive; RGS4 pot: inactive; MrgX1 ag: inactive

How did C=CC[n+]1c(-c2ccc(Cl)cc2Cl)csc1Nc1ccc(NC(C)=O)cc1 do in these assays?
MrgX1 antagonist: inactive; RGS4 inh: inactive; MrgX1 PAM: inactive; RGS4 pot: -7*; MrgX1 ag: inactive

Results for CCNC(=O)NCCNC(=O)c1cc(OCC(F)(F)F)ccc1OCC(F)(F)F ?
MrgX1 antagonist: -5.5*; RGS4 inh: inactive; MrgX1 PAM: inactive; RGS4 pot: inactive; MrgX1 ag: inactive

What do the screens show for `O=C(N/N=C/c1ccc(Cl)cc1)C(=O)N1CCCCCC1`?
MrgX1 antagonist: inactive; RGS4 inh: inactive; MrgX1 PAM: inactive; RGS4 pot: inactive; MrgX1 ag: inactive

Results for COc1cc(N(C(=O)Cc2cccs2)C(C(=O)NC2CCCCC2)c2ccc(C)cc2)ccc1-n1cnnn1 (centres undefined) ?
MrgX1 antagonist: -6.3*; RGS4 inh: inactive; MrgX1 PAM: inactive; RGS4 pot: inactive; MrgX1 ag: inactive

How did COc1cc2c(cc1OC)CN(C(=O)C1CCN(S(=O)(=O)c3ccccc3F)CC1)CC2 do in these assays?
MrgX1 antagonist: inactive; RGS4 inh: inactive; MrgX1 PAM: inactive; RGS4 pot: inactive; MrgX1 ag: inactive

How did Cc1ccc(COC(=O)NCc2cccnc2)cc1 do in these assays?
MrgX1 antagonist: inactive; RGS4 inh: inactive; MrgX1 PAM: inactive; RGS4 pot: inactive; MrgX1 ag: inactive

Results for CC(C)(C)c1ccc(OCCCNC2CCCC2)cc1 ?
MrgX1 antagonist: inactive; RGS4 inh: inactive; MrgX1 PAM: inactive; RGS4 pot: -7.4*; MrgX1 ag: inactive

Results for Cc1cc(C(=O)NCCCN2CCCC2=O)cs1 ?
MrgX1 antagonist: inactive; RGS4 inh: inactive; MrgX1 PAM: inactive; RGS4 pot: inactive; MrgX1 ag: inactive

Results for Cc1ccsc1/C=C/c1ccc2cccc(O)c2n1 ?
MrgX1 antagonist: -5*; RGS4 inh: inactive; MrgX1 PAM: inactive; RGS4 pot: inactive; MrgX1 ag: inactive

How did c1coc(-c2nc3nc4ccccc4nc3n2CC2CCCO2)c1 (centres undefined) do in these assays?
MrgX1 antagonist: inactive; RGS4 inh: inactive; MrgX1 PAM: inactive; RGS4 pot: inactive; MrgX1 ag: inactive

Results for Cc1ccc(C)c(NC(=S)NC(NC(=O)Cc2cccc3ccccc23)C(Cl)(Cl)Cl)c1 (centres undefined) ?
MrgX1 antagonist: -9.1*; RGS4 inh: inactive; MrgX1 PAM: inactive; RGS4 pot: inactive; MrgX1 ag: inactive

Results for COc1ccccc1N(CC(=O)N1CCCCCC1)S(=O)(=O)c1ccc(C)cc1 ?
MrgX1 antagonist: inactive; RGS4 inh: inactive; MrgX1 PAM: inactive; RGS4 pot: inactive; MrgX1 ag: inactive

How did O=C1NC(=S)N/C1=C/c1cccc2ccccc12 do in these assays?
MrgX1 antagonist: inactive; RGS4 inh: inactive; MrgX1 PAM: inactive; RGS4 pot: inactive; MrgX1 ag: inactive

How did Oc1ccc(Nc2nc(NCC3CCCO3)c3ccccc3n2)cc1 (centres undefined) do in these assays?
RGS4 inh: inactive; RGS4 pot: inactive

Results for CC(C)O/C(=N\S(=O)(=O)c1ccc(Cl)cc1)c1ccccc1 ?
MrgX1 antagonist: inactive; RGS4 inh: inactive; MrgX1 PAM: inactive; RGS4 pot: -7.1*; MrgX1 ag: inactive

How did O=C(/C=C/c1ccccc1)NC(=S)Nc1ccc2c3c(cccc13)CC2 do in these assays?
MrgX1 antagonist: -14*; RGS4 inh: inactive; MrgX1 PAM: inactive; RGS4 pot: inactive; MrgX1 ag: inactive

Results for CCOC(=O)CSc1nc2sc3c(c2c(=O)n1C1CCCCC1)CCN(C)C3 ?
MrgX1 antagonist: inactive; RGS4 inh: inactive; MrgX1 PAM: inactive; RGS4 pot: -10*; MrgX1 ag: inactive

What do the screens show for `NS(=O)(=O)c1ccc(-c2ccc(/C=C3\SC(=S)N(C4CCS(=O)(=O)C4)C3=O)o2)cc1` (centres undefined)?
MrgX1 antagonist: -8.6*; RGS4 inh: inactive; MrgX1 PAM: inactive; RGS4 pot: inactive; MrgX1 ag: inactive

How did COC(C(=O)Nc1ccnn1C1CCN(Cc2ccccn2)CC1)c1ccccc1 (centres undefined) do in these assays?
MrgX1 antagonist: inactive; RGS4 inh: inactive; MrgX1 PAM: inactive; RGS4 pot: inactive; MrgX1 ag: inactive

How did c1ccc(Oc2cc(-n3cncn3)ncn2)cc1 do in these assays?
MrgX1 antagonist: inactive; RGS4 inh: inactive; MrgX1 PAM: inactive; RGS4 pot: inactive; MrgX1 ag: inactive

How did COCCNC(=O)C(c1ccc(C)o1)N(C(=O)Cn1nnc2ccccc21)c1ccccc1 (centres undefined) do in these assays?
MrgX1 antagonist: inactive; RGS4 inh: inactive; MrgX1 PAM: inactive; RGS4 pot: inactive; MrgX1 ag: inactive

What do the screens show for `O=C(N/N=C/c1cccc(C(F)(F)F)c1)c1cc2c(s1)-c1ccccc1CC2`?
MrgX1 antagonist: -7.8*; RGS4 inh: inactive; MrgX1 PAM: inactive; RGS4 pot: inactive; MrgX1 ag: inactive

Results for C/C=C/C=C/C(=O)OC(C)C(=O)Nc1cc([N+](=O)[O-])ccc1OC (centres undefined) ?
MrgX1 antagonist: inactive; RGS4 inh: inactive; MrgX1 PAM: 7.6*; RGS4 pot: inactive; MrgX1 ag: inactive

How did C#CCN1C(=O)C(O)(CC(=O)/C=C/C=C/c2ccccc2)c2ccccc21 (centres undefined) do in these assays?
MrgX1 antagonist: inactive; RGS4 inh: inactive; MrgX1 PAM: 6.7*; RGS4 pot: inactive; MrgX1 ag: inactive
